Test results reported in ChEMBL document CHEMBL1138354, “2-(2'-((dimethylamino)methyl)-4'-(fluoroalkoxy)-phenylthio)benzenamine derivatives as serotonin transporter imaging agents” (J Med Chem, 2007).

Assays:
[1] = system: Brain; assay: Biodistribution in iv dosed rat brain after 120 mins; assay type: ADME, organism-based; conditions: in vivo, 2 h
In short: (§1)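 [18F]-labeled tracer was given to rats under isoflurane anesthesia: 0.2 ml sterile water with 1 mg/mL BSA and 10–100 μCi, into the femoral vein. Three rats per group. Animals were killed by cervical dislocation under anesthesia at the stated time. Organs were removed, weighed and counted. Uptake was calculated as percent dose against a 1% aliquot of the injected dose counted alongside.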

[2] = system: Blood; assay: Biodistribution in iv dosed rat blood after 30 mins; assay type: ADME, organism-based; conditions: in vivo, 0.5 h; in short: as §1
[3] = system: Blood; assay: Biodistribution in iv dosed rat blood after 240 mins; assay type: ADME, organism-based; conditions: in vivo, 4 h; in short: as §1
[4] = system: Liver; assay: Biodistribution in iv dosed rat liver after 120 mins; assay type: ADME, organism-based; conditions: in vivo, 2 h; in short: as §1
[5] = system: Pancreas; assay: Biodistribution in iv dosed rat pancreas after 2 mins; assay type: ADME, organism-based; conditions: in vivo
[6] = system: Pancreas; assay: Biodistribution in iv dosed rat pancreas after 30 mins; assay type: ADME, organism-based; conditions: in vivo, 0.5 h
In short: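 Rats, 3 per group, under isoflurane. ¹⁸F tracer (10–100 μCi) in 0.2 ml sterile water with 1 mg/mL BSA injected into the femoral vein. Killed by cervical dislocation under anesthesia at the stated time. Organs removed, weighed and counted. % dose/organ calculated against counts of a 1% diluted aliquot of the injected dose.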

[7] = system: Pancreas; assay: Biodistribution in iv dosed rat pancreas after 60 mins; assay type: ADME, organism-based; conditions: in vivo, 1 h
[8] = system: Pancreas; assay: Biodistribution in iv dosed rat pancreas after 120 mins; assay type: ADME, organism-based; conditions: in vivo, 2 h; in short: as §1
[9] = system: Pancreas; assay: Biodistribution in iv dosed rat pancreas after 240 mins; assay type: ADME, organism-based; conditions: in vivo, 4 h
[10] = system: Spleen; assay: Biodistribution in iv dosed rat spleen after 2 mins; assay type: ADME, organism-based; conditions: in vivo
[11] = system: Spleen; assay: Biodistribution in iv dosed rat spleen after 240 mins; assay type: ADME, organism-based; conditions: in vivo, 4 h
[12] = system: Kidney; assay: Biodistribution in iv dosed rat kidney after 2 mins; assay type: ADME, organism-based; conditions: in vivo; in short: as §1
[13] = system: Muscle tissue; assay: Biodistribution in iv dosed rat muscle after 30 mins; assay type: ADME, organism-based; conditions: in vivo, 0.5 h; in short: as §1
[14] = system: Muscle tissue; assay: Biodistribution in iv dosed rat muscle after 240 mins; assay type: ADME, organism-based; conditions: in vivo, 4 h; in short: as §1
[15] = system: Brain; assay: Biodistribution in iv dosed rat brain after 2 mins; assay type: ADME, organism-based; conditions: in vivo; in short: as §1
[16] = system: Brain; assay: Biodistribution in iv dosed rat brain after 240 mins; assay type: ADME, organism-based; conditions: in vivo, 4 h; in short: as §1
[17] = system: Striatum; assay: Biodistribution in iv dosed rat striatum assessed as radioactivity after 30 mins; assay type: ADME, organism-based; conditions: in vivo, 0.5 h
[18] = system: Nucleic Acid; assay: Ratio of drug level in hypothalamus to cerebellum in rat after 2 mins; assay type: ADME, tissue-based; conditions: in vivo
[19] = system: Nucleic Acid; assay: Ratio of drug level in hippocampus to cerebellum in rat assessed as radioactivity after 240 mins; assay type: ADME, tissue-based; conditions: in vivo, 4 h
[20] = system: Nucleic Acid; assay: Ratio of drug level in cortex to cerebellum in rat assessed as radioactivity after 2 mins; assay type: ADME, tissue-based; conditions: in vivo
[21] = system: Nucleic Acid; assay: Ratio of drug level in striatum to cerebellum in rat assessed as radioactivity after 60 mins; assay type: ADME, tissue-based; conditions: in vivo, 1 h
[22] = system: Nucleic Acid; assay: Ratio of drug level in striatum to cerebellum in rat assessed as radioactivity after 240 mins; assay type: ADME, tissue-based; conditions: in vivo, 4 h
[23] = system: Lung; assay: Biodistribution in iv dosed rat lungs after 120 mins; assay type: ADME, organism-based; conditions: in vivo, 2 h; in short: as §1
[24] = system: Lung; assay: Biodistribution in iv dosed rat lung after 360 mins; assay type: ADME, organism-based; conditions: in vivo, 6 h; in short: as §1
[25] = system: Liver; assay: Biodistribution in iv dosed rat liver after 360 mins; assay type: ADME, organism-based; conditions: in vivo, 6 h; in short: as §1
[26] = system: Kidney; assay: Biodistribution in iv dosed rat kidney after 360 mins; assay type: ADME, organism-based; conditions: in vivo, 6 h; in short: as §1
[27] = system: Muscle tissue; assay: Biodistribution in iv dosed rat muscle after 360 mins; assay type: ADME, organism-based; conditions: in vivo, 6 h; in short: as §1
[28] = system: Bone; assay: Biodistribution in iv dosed rat bone after 360 mins; assay type: ADME, organism-based, Bone element; conditions: in vivo, 6 h; in short: as §1
[29] = system: Zone of skin; assay: Biodistribution in iv dosed rat skin after 360 mins; assay type: ADME, organism-based; conditions: in vivo, 6 h
[30] = system: Blood; assay: Biodistribution in iv dosed rat blood after 360 mins; assay type: ADME, organism-based; conditions: in vivo, 6 h; in short: as §1
[31] = system: Heart; assay: Biodistribution in iv dosed rat heart after 360 mins; assay type: ADME, organism-based; conditions: in vivo, 6 h; in short: as §1
[32] = system: Spleen; assay: Biodistribution in iv dosed rat spleen after 360 mins; assay type: ADME, organism-based; conditions: in vivo, 6 h
[33] = system: Brain; assay: Biodistribution in iv dosed rat brain after 360 mins; assay type: ADME, organism-based; conditions: in vivo, 6 h; in short: as §1
[34] = system: Nucleic Acid; assay: Ratio of drug level in hypothalamus to cerebellum in rat after 360 mins; assay type: ADME, tissue-based; conditions: in vivo, 6 h
[35] = system: Nucleic Acid; assay: Ratio of drug level in hippocampus to cerebellum in rat after 360 mins; assay type: ADME, tissue-based; conditions: in vivo, 6 h
[36] = system: Nucleic Acid; assay: Ratio of drug level in cortex to cerebellum in rat after 360 mins; assay type: ADME, tissue-based; conditions: in vivo, 6 h
[37] = system: Nucleic Acid; assay: Ratio of drug level in striatum to cerebellum in rat after 360 mins; assay type: ADME, tissue-based; conditions: in vivo, 6 h

CN(C)Cc1cc(OCC[18F])ccc1Sc1ccccc1N
Drug uptake [1]: 0.63 %ID | Drug uptake [2]: 4.74 %ID | Drug uptake [3]: 1.74 %ID | Drug uptake [4]: 7.68 %ID | Drug uptake [5]: 0.92 %ID | Drug uptake [6]: 0.24 %ID | Drug uptake [7]: 0.19 %ID | Drug uptake [8]: 0.08 %ID | Drug uptake [9]: 0.04 %ID | Drug uptake [10]: 1.22 %ID | Drug uptake [11]: 0.09 %ID | Drug uptake [12]: 7.93 %ID | Drug uptake [13]: 9.46 %ID | Drug uptake [14]: 2.28 %ID | Drug uptake [15]: 1.84 %ID | Drug uptake [16]: 0.18 %ID | Drug uptake [17]: 0.8 % ID/g | Ratio [18]: 1.28 | Ratio [19]: 2.14 | Ratio [20]: 1.53 | Ratio [21]: 3.87 | Ratio [22]: 2.72 | Drug uptake [23]: 0.53 %ID

CN(C)Cc1cc(OCC[18F])ccc1Sc1ccc(Br)cc1N
Drug uptake [24]: 1.89 %ID | Drug uptake [25]: 1.86 %ID | Drug uptake [26]: 1.13 %ID | Drug uptake [27]: 8.98 %ID | Drug uptake [28]: 15.3 %ID | Drug uptake [1]: 2.16 %ID | Drug uptake [2]: 5.7 %ID | Drug uptake [3]: 5.21 %ID | Drug uptake [4]: 2.85 %ID | Drug uptake [10]: 1.05 %ID | Drug uptake [11]: 0.39 %ID | Drug uptake [12]: 5.33 %ID | Drug uptake [13]: 15.9 %ID | Drug uptake [14]: 8.37 %ID | Drug uptake [15]: 2.05 %ID | Drug uptake [16]: 1.57 %ID | Drug uptake [17]: 1.09 % ID/g | Ratio [18]: 0.95 | Ratio [19]: 2.99 | Ratio [20]: 1.45 | Ratio [21]: 2.76 | Ratio [22]: 3.84 | Drug uptake [23]: 2.98 %ID | Drug uptake [29]: 6.52 %ID | Drug uptake [30]: 4.75 %ID | Drug uptake [31]: 0.13 %ID | Drug uptake [32]: 0.29 %ID | Drug uptake [33]: 1.36 %ID | Ratio [34]: 4.32 | Ratio [35]: 3.08 | Ratio [36]: 3.2 | Ratio [37]: 3.8
